Compound activity: PubChem, several laboratories
Pf gamet viab = kills late stage P. falciparum gametocytes. hit rate 0.065% among 150,000. P. falciparum stage V gametocytes, ATP luminescence, 24 h. AID 743093. inhibition, % at 10.9 µM;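 active = inhibition above the mean plus 3 SD of compounds within the control limits, set per campaign, cut at about 38% in these data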;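 also: 0% = DMSO wells and 100% = medium only without gametocytes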
Calb biofilm kill = mixture kills Candida albicans biofilm cells; AID 1242; inhibition, % at 7.6 µM; hit rate 0.02% among 120,000; C. albicans biofilm persisters + clotrimazole, fluorescence viability; primary screen in compound mixtures of four per well;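 also: compounds exposed to preformed 24 h biofilms for 48 h; 0% = untreated biofilm control and 100% = clotrimazole plus chlorhexidine kill blank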
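System: C. albicans CAF4-2 wild-type biofilms; Medium: RPMI/MOPS medium, pH 7.0; Reagent: Clotrimazole, 50 µg/mL; Times: biofilm formation 24 h, compound exposure 48 h, 37 °C; Detection: 2-h Alamar Blue fluorescence, 535/590 nm excitation/emission; Evaluation: percent inhibition of biofilm viability.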
ROMK mod = modulates human ROMK potassium channel activity | Tet-inducible ROMK, thallium flux fluorescence; actives lie on both sides | B-score at 10 µM | hit rate 2% among 130,000 | AID 1918;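 active = signal ratio slope over the read window, or its plate-corrected B-score, at least 3 SD from the plate mean, either direction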;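 also: B-score of the F/F0 ratio slope over 7 to 12 s after thallium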
Target sequence (P48048 whole entry, looked up): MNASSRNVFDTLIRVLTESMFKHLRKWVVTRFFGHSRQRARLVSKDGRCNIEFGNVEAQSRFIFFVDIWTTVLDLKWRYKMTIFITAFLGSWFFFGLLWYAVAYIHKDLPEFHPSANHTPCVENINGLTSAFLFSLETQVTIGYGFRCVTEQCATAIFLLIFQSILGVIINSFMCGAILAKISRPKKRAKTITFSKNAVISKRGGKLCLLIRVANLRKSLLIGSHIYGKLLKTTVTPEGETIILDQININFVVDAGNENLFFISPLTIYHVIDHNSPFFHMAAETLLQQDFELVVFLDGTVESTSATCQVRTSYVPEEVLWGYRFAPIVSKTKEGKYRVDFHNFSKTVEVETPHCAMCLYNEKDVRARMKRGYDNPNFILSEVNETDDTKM
ROMK hit retest = retested hit modulating human ROMK potassium channel. shares compounds with ROMK mod. ROMK thallium flux, fluorescence ratio; active compounds read low. normalized thallium flux (F/F0 slope) at 10 µM. hit rate 54% among 3,000. AID 1917;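 active = Flux at 10 µM at least 3 SD below or above vehicle control mean in one or both replicates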
The depositor's hits bear a star; ? = inconclusive; . = not tested or not shown. Only a selection was taken, and hits are over-represented in it overall.

SMILES	Pf gamet viab	Calb biofilm kill	ROMK mod	ROMK hit retest
Cc1ccc(-n2c(C)c([N+](=O)[O-])c3ccc(O)c(CN(C)C)c32)cc1	8	.	-5.3*	0.049*
CCC(C)(C)c1ccc(OCCCC[n+]2cccc(C)c2C)c(C(C)(C)CC)c1	3	18	.	0.037*
CCn1c2c(c(=N)c3c1CCC3)CCCC2	-13	26	.	.
Cc1ccccc1NC(=S)N(CCCN1CCCCC1)Cc1ccco1	.	15	-1.1	.
CCOC(=O)N/N=C/c1cc(C)n(-c2ccccc2)c1C	10	9	2.4*	0.09
CC(C)CNC(=O)c1nc(-c2ccccc2)n(-c2ccccc2)n1	.	.	.	0.074
COc1nsnc1NS(=O)(=O)c1ccc(NC(=S)NC(=O)c2cccnc2)cc1	5	10	1	.
C[C@@]12C(=O)N(CCc3c[nH]c4ccccc34)CC(=O)N1[C@H]1c3ccccc3OC[C@@H]1[C@@H]2c1ccccc1	-13	.	.	.
COc1ccc(/C=C(\NC(=O)c2ccccc2)C(=O)OC[C@@H]2CCC[N+]3(C)CCCCC23)cc1OC (some centres undefined)	-3	7	0.12	.
CC(CC(=O)Nc1nnc(C(C)(C)C)s1)c1ccccc1 (centres undefined)	-5	.	.	.
Nc1ccccc1NC1CCCCC1	7	-3	-0.013	.
CC1CCN(C(=O)CSCC(=O)Nc2nc(-c3cccs3)cs2)CC1	.	.	.	0.065*
Cc1nc2ccccc2nc1OCc1ccccc1	.	7	.	.
COc1ccccc1NC(=O)CN1CCN(Cc2ccccc2)CC1	16	.	.	.
CCCn1c(=O)c2c(C(F)(F)F)cc(-c3ccco3)nc2n(CCC)c1=O	.	.	0.62	.
O=S(=O)([O-])C(c1ccccc1)[n+]1ccccc1 (centres undefined)	26	.	.	.
CCOC(=O)Cn1nc(-c2ccccc2)c2ccccc2c1=O	11	.	4.1*	0.081
CC1CCN(c2ccc3c(c2)S(=O)(=O)c2cccc(C(=O)NC4CC4)c2C3=O)CC1	-1	.	.	.
CN(C(=O)CO/N=C/c1ccc(Cl)cc1)c1ccccc1	-14	4	-0.049	.
Cc1ccc(Cc2cnc(NC(=O)C3=NCCN3)s2)cc1	4	9	2.7	.
O=C(O)c1cc(Cl)c(Cl)cc1C(=O)N(Cc1ccccc1)Cc1ccccc1	7	.	.	.
O=C(C1CCN(Cc2ccccc2)CC1)N1CCCC1	8	.	.	0.074
CCOc1ccc2c(c1)/C(=C(\C(Cl)=C(Cl)Cl)[N+](=O)[O-])N2	-8	16	-4.7*	0.053*
CCCCn1c(=NC(=O)c2cccnc2)c(C#N)cc2c(=O)n3cccc(C)c3nc21	1	.	0.75	.
COC(=O)c1ccc(NC(=S)NNC(=O)c2ccccc2)cc1	-2	60	0.94*	0.082
SMILES	Pf gamet viab	Calb biofilm kill	ROMK mod	ROMK hit retest
COC(=O)[C@@]1(Cc2ccc(F)cc2)[C@H]2c3cc(C(=O)N(C)C)n(CCc4ccc(OC)c(Br)c4)c3C[C@H]2CN1C(=O)c1ccccc1	.	17	-3.8*	0.056*
Cc1ccc(NC(=O)c2ccc3ncsc3c2)cc1S(=O)(=O)N(C)C	16	7	.	.
Cc1cc(/C=N/NC(=O)c2ccncc2)c(C)n1-c1cccc(C(F)(F)F)c1	18	15	.	.
CC(=O)N1CCc2ccc(NC(=O)c3c(-c4c(Cl)cccc4Cl)noc3C)cc21	13	10	.	.
CNC(=O)c1sccc1-n1cccc1	.	.	2.9*	0.076
Cn1cccc1/C=C1\SC(=Nc2ccc(O)cc2)NC1=O	-16	12	-0.55	.
c1ccc(-c2c(-c3ccccc3)n(Cc3ccco3)c3ncnc(NCCCn4ccnc4)c23)cc1	-25	.	-3.9*	?
COc1cccc(C(=O)N2CCN(C(=O)c3cccc(F)c3)CC2)c1	13	.	.	.
COc1ccc(CNC(=O)C/C(C)=N/NC(=O)COc2ccc(C)cc2Br)cc1	-1	2	3.4*	0.074
COc1ccc(/C=C/C(=O)Oc2cccc(/C=N/NC(=O)Cc3ccc(Br)cc3)c2)cc1	-27	17	.	.
CC1CCCCN1CCn1c(=S)[nH]c2cc3c(cc2c1=O)OCO3 (centres undefined)	-9	15	-1.2	.
COc1cc(OC)cc(C(=O)N2CCN(Cc3ccccc3C(F)(F)F)CC2)c1	.	.	-1.5	.
CCOC(=O)C1CCN(C(c2cc3c(C)ccc(C)c3[nH]c2=O)c2nnnn2C2CCCCC2)CC1 (centres undefined)	-3	.	-1.3	.
COc1ccccc1N(CC(=O)N(c1ccccc1)C(C)C)S(=O)(=O)c1cccs1	4	13	-2.3	.
CCN(CC)C(=O)CSc1nc2sc(C)c(C)c2c(=O)[nH]1	.	.	.	0.076
O=C(Cc1cccs1)NCc1ccco1	15	.	.	.
COc1ccc(C(=O)/C(C#N)=N/Nc2ccccc2[N+](=O)[O-])cc1	.	7	3.8*	0.074
COc1cc(/C=C(\C#N)c2nc3ccccc3[nH]2)cc(Br)c1OCc1ccccc1	7	12	.	.
Cc1ccc(CNC(=O)Cc2ccc(-n3cccc3)cc2)cc1	.	15	2.5	.
